Entries after “also recorded” stand apart in the source; their conditions may differ. Like-named read-outs stand apart in the source and are kept apart here.
Key:
HIV-1NL4–3 [1] = test: HIV-1/NL4–3 replication inhibition assay in MT-4 lymphocytes; format: cell-based; details: for activity compared with 4 (EC50 0.019 μM): HIV-1NL4–3 infected MT-4 cell lines
Summary of the method: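 MT-4 cells infected with HIV-1 NL4-3 at MOI 0.01 in the presence of test compound. Culture supernatants were harvested on day 4 post-infection, and p24 antigen was measured by capture ELISA. IC50 was taken as the concentration that inhibits NL4-3 replication by 50%.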

HIV-1NL4–3 [2] = details: cited from earlier work
NL4–3/V370A = details: most prevalent bevirimat-resistant polymorphism; cited from earlier work
[3] = Human immunodeficiency virus 1, Lymphocyte, read-out: PIC50 (experimental)
[4] = Human immunodeficiency virus 1, MT4, 96 h

Compound	IC50 (HIV-1NL4–3 [1]; [3]) [nM]	IC50 (HIV-1NL4–3 [1]; [4]) [nM]	activity compared with 4 (EC50 0.019 μM) (HIV-1NL4–3 [1])	further results
C=C(C)[C@@H]1CC[C@]2(C(=O)N3CCN(C(=O)/C=C/c4ccc(OC)c(OC)c4)CC3)CC[C@]3(C)[C@H](CC[C@@H]4[C@@]5(C)CC[C@H](OC(=O)CC(C)(C)C(=O)O)C(C)(C)[C@@H]5CC[C@]43C)[C@@H]12 [Compound 9b]	28.8	29 ± 9.3	–	–
C=C(C)[C@@H]1CC[C@]2(C(=O)N3CCN(C(=O)CCc4ccc5c(c4)OCO5)CC3)CC[C@]3(C)[C@H](CC[C@@H]4[C@@]5(C)CC[C@H](OC(=O)CC(C)(C)C(=O)O)C(C)(C)[C@@H]5CC[C@]43C)[C@@H]12 [Compound 13m, 4-(28-(4-(3-(Benzo[d] [1,3]dioxol-5-yl)propanoyl)piperazine-1-carbonyl)lup-20(29)-en-3b-oxy)-2,2-dimethyl-4-oxobutanoic acid]	–	–	improved or comparable activity; also recorded: improved or similar activity	–
C=C(C)[C@@H]1CC[C@]2(C(=O)N3CCN(C(=O)/C=C/c4ccc5c(c4)OCO5)CC3)CC[C@]3(C)[C@H](CC[C@@H]4[C@@]5(C)CC[C@H](OC(=O)CC(C)(C)C(=O)O)C(C)(C)[C@@H]5CC[C@]43C)[C@@H]12 [Compound 4]	19.1	19 ± 5.4	–	activity increase compared with 3 against NL4–3 (HIV-1NL4–3 [2]): three-fold; activity increase compared with 3 against NL4–3/V370A (NL4–3/V370A): 51 fold
C=C(C)[C@@H]1CC[C@]2(C(=O)N3CCN(C(=O)/C=C/c4ccc(OCOC)c(OC)c4)CC3)CC[C@]3(C)[C@H](CC[C@@H]4[C@@]5(C)CC[C@H](OC(=O)CC(C)(C)C(=O)O)C(C)(C)[C@@H]5CC[C@]43C)[C@@H]12 [Compound 9t, (E)-4-(28-(4-(3-(3-methoxy-4-(methoxymethoxy)phenyl)acryloyl)piperazine-1-carbonyl)lup-20(29)-en-3β-oxy)-2,2-dimethyl-4-oxobutanoic acid]	–	–	improved or comparable activity; also recorded: improved or similar activity	–
C=C(C)[C@@H]1CC[C@]2(C(=O)O)CC[C@]3(C)[C@H](CC[C@@H]4[C@@]5(C)CC[C@H](OC(=O)CC(C)(C)C(=O)O)C(C)(C)[C@@H]5CC[C@]43C)[C@@H]12 [Compound 3, 3-O-(3′,3′-dimethylsuccinyl)betulinic acid, reference compound]	64.6	65 ± 1.9	–	–
C=C(C)[C@@H]1CC[C@]2(C(=O)N3CCN(C(=O)/C=C/c4ccc(OCOC)c(OCOC)c4)CC3)CC[C@]3(C)[C@H](CC[C@@H]4[C@@]5(C)CC[C@H](OC(=O)CC(C)(C)C(=O)O)C(C)(C)[C@@H]5CC[C@]43C)[C@@H]12 [Compound 9r]	50.1	50 ± 21	–	–
C=C(C)[C@@H]1CC[C@]2(C(=O)N3CCN(CCCCC(=O)N4CCN(c5cc(NCc6ccccc6)ncn5)CC4)CC3)CC[C@]3(C)[C@H](CC[C@@H]4[C@@]5(C)CC[C@H](OC(=O)CC(C)(C)C(=O)O)C(C)(C)[C@@H]5CC[C@]43C)[C@@H]12 [Compound 32, 4-(28-(4-(5-(4-(6-(Benzylamino)pyrimidin-4-yl)piperazin-1-yl)-5-oxopentyl)piperazine-1-carbonyl)lup-20(29)-en-3β-oxy)-2,2-dimethyl-4-oxobutanoic acid]	–	–	improved or comparable activity; also recorded: improved or similar activity	–
C=C(C)[C@@H]1CC[C@]2(C(=O)OCCCOC(=O)/C=C/c3ccc(OC)cc3)CC[C@]3(C)[C@H](CC[C@@H]4[C@@]5(C)CC[C@H](OC(=O)CC(C)(C)C(=O)O)C(C)(C)[C@@H]5CC[C@]43C)[C@@H]12 [Compound 20a]	–	–	–	fold less potent than 9e (HIV-1NL4–3 [1]; compared with piperazine-linked 9e): 11 fold
C=C(C)[C@@H]1CC[C@]2(C(=O)N3CCN(CCCCC(=O)N4CCN(C(=O)/C=C/c5ccc6c(c5)OCO6)CC4)CC3)CC[C@]3(C)[C@H](CC[C@@H]4[C@@]5(C)CC[C@H](OC(=O)CC(C)(C)C(=O)O)C(C)(C)[C@@H]5CC[C@]43C)[C@@H]12 [Compound 31]	–	12 ± 4.1	–	–
C=C(C)[C@@H]1CC[C@]2(C(=O)N3CCN(C(=O)/C=C/c4ccc(N(C)C)cc4)CC3)CC[C@]3(C)[C@H](CC[C@@H]4[C@@]5(C)CC[C@H](OC(=O)CC(C)(C)C(=O)O)C(C)(C)[C@@H]5CC[C@]43C)[C@@H]12 [Compound 9i, (E)-4-(28-(4-(3-(4-(dimethylamino)phenyl)acryloyl)piperazine-1-carbonyl)lup-20(29)-en-3β-oxy)-2,2-dimethyl-4-oxobutanoic acid]	–	–	improved or comparable activity; also recorded: improved or similar activity	–
C=C(C)[C@@H]1CC[C@]2(C(=O)N3CCN(C(=O)/C=C/c4ccc(O)c(O)c4)CC3)CC[C@]3(C)[C@H](CC[C@@H]4[C@@]5(C)CC[C@H](OC(=O)CC(C)(C)C(=O)O)C(C)(C)[C@@H]5CC[C@]43C)[C@@H]12 [Compound 10a]	28.2	28 ± 9.8	–	–
C=C(C)[C@@H]1CC[C@]2(C(=O)N3CCN(C(=O)/C=C/c4ccc(O)c(OC)c4)CC3)CC[C@]3(C)[C@H](CC[C@@H]4[C@@]5(C)CC[C@H](OC(=O)CC(C)(C)C(=O)O)C(C)(C)[C@@H]5CC[C@]43C)[C@@H]12 [Compound 10c, (E)-4-(28-(4-(3-(4-hydroxy-3-methoxyphenyl)acryloyl)piperazine-1-carbonyl)lup-20(29)-en-3β-oxy)-2,2-dimethyl-4-oxobutanoic acid]	–	–	improved or comparable activity; also recorded: improved or similar activity	–
